Shown are actives, neighbours in structure and some others; about 3.1% of the full set was active somewhere.
HIV Env fusion: blocks HIV Env-driven cell-cell fusion. HeLa-JRFL Env/CEM21 cell fusion, luciferase. inhibition, % at 12.3 µM. 360,000 compounds, 1.1% hits;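 active = mean replicate inhibition score of at least 50 and every replicate individually at or above 50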
EWS-Fli inh: EWS/Fli transcriptional activity inhibition | A673 NR0B1-luciferase reporter, viability-normalised | inhibition, % at 12.6 µM | 350,000 compounds, 0.67% hits;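 active = mean inhibition of at least 50% after viability correction, with every replicate also passing that limit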;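 note: firefly luciferase signal divided by Alamar Blue viability fluorescence both relative to DMSO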
PAX8 inh HTS: lowers PAX8-driven luciferase in RMG-I cells. AID 652154. 360,000 compounds, 1.2% hits. inhibition, % at 12.6 µM. RMG-I TPO-luciferase reporter, SteadyGlo, 24 h;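 active = mean replicate inhibition at least 60% with every replicate also reaching 60%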;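 note: luciferase light reporting Pax8 driven TPO promoter activity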
PGC1a acetyl inh: PGC1a acetylation modulation, inhibitor mode; U2OS PGC1a acetylation, AlphaScreen anti-acetyl-lysine; with virally co-expressed GCN5 acetyltransferase; inhibition, % at 15.6 µM; 350,000 compounds, 0.17% hits; AID 651687;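 active = every replicate shows inhibition of at least 40%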
FN deposition inh: fibronectin deposition inhibition; AH1F fibroblasts, Alexa488-fibronectin deposition fluorescence, overnight; inhibition, % at 12.6 µM; 350,000 compounds, 0.086% hits; AID 743247;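 active = mean inhibition across replicates of 30% or more, regardless of how many single replicates reach that level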
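Assay system: AH1F fibroblast monolayer, labelled fibronectin deposition. Amount: 10000 cells per well. Also added: labelled fibronectin 24 nM. Compound: single-point pinned compound. Incubation: cell attachment 1 h, compound and FN exposure overnight. Detection: fluorescence after three HBSS washes, excitation 485 nm, emission 525 nm. Read-out: inhibition of fibronectin deposition signal.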
FGF22 binding: binders of recombinant human FGF22 by thermal shift; activity (Tm shift, normalised), % at 9.99 µM; SYPRO orange fluorescence; percent of sucrose octasulfate shift, DMSO zero; 340,000 compounds, 1.5% hits; Q9HCT0;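 active = mean Tm shift, scaled 0 neutral to 100 positive control, at about 1.3% or above, every replicate too, limit read from the data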
Target sequence (Q9HCT0 whole entry, looked up): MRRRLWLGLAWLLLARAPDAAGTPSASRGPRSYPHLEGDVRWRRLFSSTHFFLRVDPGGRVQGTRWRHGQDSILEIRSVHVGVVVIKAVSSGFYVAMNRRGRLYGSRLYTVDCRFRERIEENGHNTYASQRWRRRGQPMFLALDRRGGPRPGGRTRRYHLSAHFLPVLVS
Numbers stand for hits; – = inactive; ? = inconclusive; · = no result given; ! = not active in a repeat; [ ] = another dose, or the depositor's remark.

SMILES | HIV Env fusion | EWS-Fli inh | PAX8 inh HTS | PGC1a acetyl inh | FN deposition inh | FGF22 binding
C[C@@H]1CCCCO[C@@H](CN(C)Cc2ccccc2)[C@H](C)CN([C@@H](C)CO)C(=O)c2cc(NC(=O)Nc3cccc4ccccc34)ccc2O1 | – | – | – | – | – | –
Cc1cccc(N2CCN(C(=O)CCN3C(=O)C4C5C=CC(C5)C4C3=O)CC2C)c1 (stereo unspecified) | – | – | – | · | – | 43.5
Cc1noc(C)c1NC(=O)Nc1ccc2c(c1)C(=O)N([C@@H](C)CO)C[C@H](C)[C@@H](CN(C)Cc1ccccc1)OCCCC[C@H](C)O2 | – | – | – | – | – | ·
CS(=O)(=O)N1CC(=O)N2[C@@H](CO)[C@H](c3ccc(C#CC4CCCC4)cc3)[C@@H]2C1 | · | – | · | – | · | ·
CCC(=O)N[C@H]1CC[C@@H](CCNC(=O)Nc2ccc(F)cc2)O[C@H]1CO | – | – | – | – | – | –
Cc1ccc(S(=O)(=O)Nc2ccc3c(c2)C(=O)N([C@H](C)CO)C[C@@H](C)[C@@H](CN(C)S(=O)(=O)c2ccc(Cl)cc2)OCCCC[C@H](C)O3)cc1 | – | – | – | – | – | –
C[C@H]1CN([C@@H](C)CO)C(=O)c2cc(NS(=O)(=O)c3cn(C)cn3)ccc2O[C@H]1CN(C)S(C)(=O)=O | · | – | · | – | · | –
Cc1nc(N2CCN(C)CC2)c2sc(=S)n(-c3ccccc3)c2n1 | – | – | – | · | – | –
COc1ccc(CCNC(=O)CN(c2cc([N+](=O)[O-])ccc2OC)S(C)(=O)=O)cc1OC | – | – | – | – | – | 43
O=C(C1CCCC1)N1CC2(C1)[C@@H](c1ccccc1)[C@@H](CO)N2C(=O)CC1CC1 | · | – | · | – | – | –
CCCn1c(C)cc(C(=O)COc2ccc(-c3nnco3)cc2)c1C | – | – | – | – | – | 43
C[C@@H]1CN([C@H](C)CO)C(=O)c2cccc(NS(=O)(=O)c3ccccc3)c2O[C@H]1CN(C)S(=O)(=O)c1cn(C)cn1 | – | – | – | – | · | –
O=[N+]([O-])c1cc([N+](=O)[O-])c2cc3ccccc3nc2c1 | – | 72 | – | · | – | –
Cn1nnnc1Sc1ncnc2scc(-c3ccc(Br)cc3)c12 | – | – | 100 | – | – | –
COc1cc(C(CCN2CCCCC2)c2c(OC)cc(OC)c3c(-c4ccccc4)cc(=O)oc23)cc(OC)c1OC (stereo unspecified) | – | – | – | – | 30 | –
C[C@@H]1CCCCO[C@H](CN(C)S(=O)(=O)c2ccc(F)cc2)[C@@H](C)CN([C@@H](C)CO)C(=O)c2cc(NC(=O)Nc3ccc(C(F)(F)F)cc3)ccc2O1 | – | – | 65 | – | – | ·
C[C@@H]1CN([C@@H](C)CO)C(=O)Cc2cc(NC(=O)C3CCCCC3)ccc2O[C@H]1CN(C)Cc1ccccc1 | · | – | – | – | · | –
Cc1ccc(S(=O)(=O)Nc2ccc3c(c2)C(=O)N([C@@H](C)CO)C[C@H](C)[C@H](CN(C)S(=O)(=O)c2ccccc2)OCCCC[C@H](C)O3)cc1 | ? | – | 67 | – | – | ·
O=CN1CCCN(C(=O)CC2C(=O)NCCN2Cc2cccc(Oc3ccccc3)c2)CC1 (stereo unspecified) | – | – | – | – | – | –
O=C(Nc1ccc(Cl)c(Cl)c1)N[C@@H]1CC[C@@H](CCn2cc(C3CCCCC3)nn2)O[C@@H]1CO | 67![16.7 µM] | – | – | – | – | –
CS(=O)(=O)c1ccc(Cl)c(NC(=O)COC(=O)CNC(=O)c2ccccc2)c1 | – | – | – | – | – | 44
c1nc(CCO[C@H]2CCCCO2)cc2cc3c(cc12)OCO3 | – | 75.0 | – | · | – | –
Cc1ccc(NC(=O)/C=C/c2ccc([N+](=O)[O-])s2)c(C)c1 | – | 71 | 98 | · | – | –
COCC(=O)N1CCC2(CC1)CN(C(=O)Nc1ccccc1F)[C@H](CO)c1[nH]c3cc(OC)ccc3c12 | · | – | · | – | · | –
COc1ccc(S(=O)(=O)N[C@H]2CC[C@@H](CC(=O)NCc3ccccc3F)O[C@@H]2CO)cc1 | – | – | – | – | · | –
SMILES | HIV Env fusion | EWS-Fli inh | PAX8 inh HTS | PGC1a acetyl inh | FN deposition inh | FGF22 binding
O=C(O)c1ccc(/C=N/NC(=O)c2ccc(NS(=O)(=O)c3cccs3)cc2)cc1 | – | – | – | – | – | –
CC(C)(C)OC(=O)CC[C@@H](C(=O)N1CCN(C(=O)OC(C)(C)C)CC1)n1cc(C(Cc2ccc(O)cc2)NC(=O)OC(C)(C)C)nn1 (stereo partly specified) | 61.7 | – | – | · | – | –
Cc1ccc(S(=O)(=O)Nc2ccc3c(c2)C(=O)N([C@H](C)CO)C[C@H](C)[C@H](CN(C)Cc2ccc(C(F)(F)F)cc2)OCCCC[C@H](C)O3)cc1 | – | – | 115.1 | – | – | –
C[C@H]1CN([C@@H](C)CO)C(=O)c2cccc(NS(=O)(=O)c3ccccc3)c2O[C@@H]1CN(C)S(=O)(=O)c1cccs1 | – | – | · | – | · | –
Nc1nc2cc3c(cc2cc1C(=O)NCCc1c[nH]c2ccccc12)OCO3 | – | 59 | – | · | – | –
C[C@@H]1CN([C@H](C)CO)C(=O)c2cc(NS(=O)(=O)c3ccc(Cl)cc3)ccc2O[C@@H]1CN(C)S(=O)(=O)c1cn(C)cn1 | · | – | · | – | · | –
CC(C)c1ccc(-n2nnnc2SCC(=O)NC2CC2)cc1 | 64 | – | – | – | – | –
Cc1ccc(NC(=O)C(NC2CCCc3ccccc32)c2ccccc2)cc1Cl (stereo unspecified) | – | · | – | · | – | ·
C[C@H]1CN([C@@H](C)CO)C(=O)c2cc(-c3ccncc3)cnc2O[C@H]1CN(C)C(=O)c1ccncc1 | – | – | · | – | · | –
CC(=O)Oc1ccc(C(=O)Cc2ccc3ccccc3n2)c(O)c1C | – | 55 | – | · | – | –
COc1ccc(C(=O)C2CCCN(C(=O)Cn3cncn3)C2)cc1OC (stereo unspecified) | – | · | – | · | – | –
C[C@H]1CCCCO[C@@H](CN(C)S(=O)(=O)c2ccc(F)cc2)[C@@H](C)CN([C@@H](C)CO)C(=O)c2cc(NC(=O)Nc3ccc(F)cc3)ccc2O1 | – | – | – | – | – | –
COc1cccc(-c2nc(CS(=O)(=O)CC(=O)NCCCN3CC(C)CC(C)C3)c(C)o2)c1 (stereo unspecified) | – | – | 118 | · | – | –
CC(C)NC(=O)N[C@H]1CC[C@@H](CCNC(=O)C2CCC2)O[C@H]1CO | – | – | – | – | · | –
COCC#Cc1ccc([C@H]2[C@@H](CO)N3CCCCN(C(=O)CN(C)C)C[C@H]23)cc1 | · | – | – | – | · | ·
O=C(COc1nncc2ccccc12)Nc1c(F)c(F)c(F)c(F)c1F | – | – | – | – | – | –
CC(C)(C)c1cc[n+](C2=C([O-])c3ccccc3C(=O)/C2=N\S(=O)(=O)c2cccs2)cc1 | – | – | – | – | – | –
CC(C)NC(=O)Nc1ccc2c(c1)CC(=O)N([C@@H](C)CO)C[C@@H](C)[C@H](CN(C)S(C)(=O)=O)O2 | – | – | – | – | · | ·
